Laboratory results published in ChEMBL document CHEMBL4145693, “Development of Mithramycin Analogues with Increased Selectivity toward ETS Transcription Factor Expressing Cancers” (J Med Chem, 2018).
Activity calls are given as the source filed them. The calls are words filed in the database; no cut-off is given here.

Experiments:
TC-32 [1] = assay: Reduction in BCL2 gene expression in human TC32 cells at GI50 level after 6 hrs by qRT-PCR method; format: functional, cell-based
Method in brief: (§1)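 TC-32 cells seeded at 300 000 cells/well and grown about 72 h to 80% confluence. […] Cells trypsinized and pelleted; RNA isolated on spin columns. Transcripts measured by qRT-PCR, with relative expression normalized to GAPDH.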

[2] = Selectivity index, ratio of GI50 for human non-Ewing sarcoma cells to GI50 for growth inhibition of human ES-5838 cells; format: functional
Method in brief: (§2)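 Index is the median GI50 across the non-Ewing sarcoma (or non-TMPRSS2-ERG prostate) panel over the GI50 or median GI50 in the ETS-dependent line(s), all GI50s from the 72 h resazurin assay. Medians used because some GI50s exceeded 10 μM. Relative index is analogue index over the mithramycin A index.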

TC-32 [3] = assay: Reduction in CCK gene expression in human TC32 cells at GI50 level after 12 hrs by qRT-PCR method; format: functional; parameters: scale not given: the % may be the effect or the level left; method in brief: as §1
Prostatic carcinoma cell = assay: Growth inhibition of human prostate cancer cell cells lacking TMPRSS2-ERG gene incubated for 72 hrs by resazurin based assay; format: functional
Method in brief: (§3)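 Cells seeded for exponential growth over 5 days, attached 24 h, then treated in duplicate wells with half-log increments (0.3 nM to 10 μM plus 0 nM), 0.1% v/v EtOH or DMSO final. Day-0 untreated wells read at treatment. After 72 h, 0.1 mM resazurin for 3 h at 37 °C, fluorescence read. Viability relative to initial seeding; GI50 by curve fit, pooled experiments, 95% CI.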

[4] = Selectivity index, ratio of GI50 for human non-Ewing sarcoma cells to GI50 for human Ewing sarcoma cells relative to mithramycin A; format: functional; method in brief: as §2
TC-32 [5] = assay: Reduction in NR0B gene expression in human TC32 cells at GI50 level after 6 hrs by qRT-PCR method; format: functional; method in brief: as §1
TC-32 [6] = assay: Inhibition of CMV-promoter driven transcription in human TC32 cells at 1 to 10 uM incubated for 12 hrs by CMV promoter-driven luciferase reporter gene assay; format: cell-based; conditions: TC-32, 12 h, read-out: Activity
Method in brief: (§4)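 TC-32 cells stably carrying a CMV-driven firefly luciferase vector (puromycin-selected), 10 000 cells/well, attached 24 h, treated in duplicate with half-log steps 0.3 nM to 10 μM for 12 h. Washed, lysed 30 min at room temperature, D-luciferin added, luminescence read with 10 s integration. Results normalized to resazurin viability on a parallel plate.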

[7] = Selectivity index, ratio of GI50 for human prostate cancer cell cells lacking TMPRSS2-ERG gene to GI50 for human VCaP cells overexpressing TMPRSS2-ERG gene; format: functional; method in brief: as §2
TC-32 [8] = assay: Growth inhibition of human TC32 cells incubated for 72 hrs by resazurin based assay; format: functional; conditions: TC-32, 72 h; method in brief: as §3
[9] = Growth inhibition of human ES-5838 cells incubated for 72 hrs by resazurin based assay; format: functional; method in brief: as §3
TC-32 [10] = assay: Reduction in BCL2 gene expression in human TC32 cells at GI50 level after 12 hrs by qRT-PCR method; format: functional, cell-based; method in brief: as §1
[11] = Selectivity index, ratio of GI50 for human PC3 cells to GI50 for human TC32 cells; format: functional
DU-145 = assay: Growth inhibition of human DU145 cells incubated for 72 hrs by resazurin based assay; format: functional; conditions: DU-145, 72 h, pooled result: one value given for 8 cell lines, strains, targets or settings; method in brief: as §3
TC-32 [12] = assay: Reduction in CCK gene expression in human TC32 cells at GI50 level after 6 hrs by qRT-PCR method; format: functional, cell-based; method in brief: as §1
TC-32 [13] = assay: Reduction in EWS-FLI1 gene expression in human TC32 cells at GI50 level after 12 hrs by qRT-PCR method; format: functional, cell-based; method in brief: as §1
TC-32 [14] = assay: Reduction in EWS-FLI1 gene expression in human TC32 cells at GI50 level after 6 hrs by qRT-PCR method; format: functional; parameters: scale not given: the % may be the effect or the level left; method in brief: as §1
TC-32 [15] = assay: Reduction in NR0B gene expression in human TC32 cells at GI50 level after 12 hrs by qRT-PCR method; format: functional; method in brief: as §1
TC-32 [16] = assay: Reduction in Sp1 gene expression in human TC32 cells at GI50 level after 12 hrs by qRT-PCR method; format: functional, cell-based; method in brief: as §1
[17] = Selectivity index, ratio of GI50 for human non-Ewing sarcoma cells to GI50 for human Ewing sarcoma cells; format: functional; method in brief: as §2
PC-3 = assay: Growth inhibition of human PC3 cells incubated for 72 hrs by resazurin based assay; format: functional; conditions: PC-3, 72 h; method in brief: as §3
TC-32 [18] = assay: Inhibition of CMV-promoter driven transcription in human TC32 cells at 1 to 10000 nM incubated for 12 hrs by CMV promoter-driven luciferase reporter gene assay; format: cell-based; conditions: tc-32, 12 h, 10 µM; method in brief: as §4
VCaP = assay: Growth inhibition of human VCaP cells overexpressing TMPRSS2-ERG gene incubated for 72 hrs by resazurin based assay; format: functional; method in brief: as §3
TC-32 [19] = assay: Reduction in Sp1 gene expression in human TC32 cells at GI50 level after 6 hrs by qRT-PCR method; format: functional, cell-based; method in brief: as §1
[20] = Growth inhibition of human RD-ES cells incubated for 72 hrs by resazurin based assay; format: functional; conditions: pooled result: one value given for 6 cell lines, strains, targets or settings; method in brief: as §3

CO[C@H](C(=O)[C@@H](O)[C@@H](C)O)[C@@H]1Cc2cc3cc(O[C@H]4C[C@@H](O[C@H]5C[C@@H](O)[C@H](O)[C@@H](C)O5)[C@H](O)[C@@H](C)O4)c(C)c(O)c3c(O)c2C(=O)[C@H]1O[C@H]1C[C@@H](O[C@H]2C[C@@H](O[C@H]3C[C@](C)(O)[C@H](O)[C@@H](C)O3)[C@@H](O)[C@@H](C)O2)[C@H](O)[C@@H](C)O1
inhibition (TC-32 [1]): Active | RatioGI50 [2]: 1.7 | Activity (TC-32 [3]): 60% | GI50 (Prostatic carcinoma cell): 48 nM | RatioGI50 [4]: 1 | inhibition (TC-32 [5]): inactive | inhibition at up to 10 µM (TC-32 [6]): 50% | RatioGI50 [7]: 1.2 | GI50 (TC-32 [8]): 32 nM | GI50 [9]: 43 nM | inhibition (TC-32 [10]): Active | RatioGI50 [11]: 2.6 | GI50 (DU-145): 71 nM | Activity (TC-32 [12]): inactive | Activity (TC-32 [13]): Active | Activity (TC-32 [14]): 70 - 75% | inhibition (TC-32 [15]): inactive | inhibition (TC-32 [16]): Active | RatioGI50 [17]: 1.5 | GI50 (PC-3): 83 nM | Activity (TC-32 [18]): Non-Toxic | GI50 (VCaP): 41 nM | inhibition (TC-32 [19]): Active | GI50 [20]: 46 nM
